From ChEMBL document CHEMBL1155465, “"Viologen" dendrimers as antiviral agents: the effect of charge number and distance” (J Med Chem, 2010)
Converted amounts (≈) assume the structure as drawn.

Legend:
[1] = tested on: Human immunodeficiency virus 1; assay: Antiviral activity against HIV1 3B infected in human PBMC assessed as inhibition of viral p24 antigen production by ELISA; format: functional, organism-based; conditions: Human immunodeficiency virus 1, 3B
Procedure, shortened: (§1)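 PBMCs infected with HIV-1 IIIB and cultured with a range of compound concentrations. EC50 is 50% inhibition of supernatant p24 core antigen (ELISA) relative to drug-free culture. CC50 is 50% reduction in cell viability. SI = CC50/EC50. Mean ± SD of ≥2 experiments.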

[2] = Cytotoxicity against human HeLa cells by MTT assay; format: cell-based
[3] = Cytotoxicity against human MT4 cells after 5 days by MTT assay; format: cell-based
Procedure, shortened: (§2)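 MT-4 cells in RPMI 1640 with 10% heat-inactivated FCS, 2 mM L-glutamine, 0.1% bicarbonate and gentamicin, seeded at 6 × 10⁵ cells/mL final with virus or mock infection. Viability read by MTT after 5 days at 540 and 690 nm, using the median OD of three wells. CC50 is 50% loss of mock-infected OD540. EC50 is 50% inhibition of virus-induced CPE. SI = CC50/EC50. Mean ± SD of ≥2 experiments.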

[4] = tested on: Human immunodeficiency virus; assay: Antiviral activity against HIV SO6141 infected in human MT4 cells after 5 days by MTT assay; format: functional, organism-based; conditions: Human immunodeficiency virus 1, SO6141, MT4, 120 h; procedure, shortened: as §2
Human alphaherpesvirus 1 [5] = assay: Antiviral activity against TK-deficient acyclovir-resistant HSV1 KOS infected in human E6SM cell assessed as inhibition of virus-induced cytopathicity; format: functional, organism-based; conditions: Human alphaherpesvirus 1, KOS
[6] = Selectivity index, ratio of CC50 for human PBMC to EC50 for HIV1 3B; procedure, shortened: as §1
[7] = tested on: Simian immunodeficiency virus; assay: Antiviral activity against SIV MAC251 infected in human MT4 cells after 5 days by MTT assay; format: functional, organism-based; conditions: MAC251, MT4, 120 h; procedure, shortened: as §2
[8] = Cytotoxicity against african green monkey Vero cells by MTT assay; format: cell-based; conditions: chlorocebus sabaeus
Reovirus sp. = assay: Antiviral activity against Reovirus infected in african green monkey Vero cells assessed as inhibition of virus-induced cytopathicity; format: functional, organism-based
Vaccinia virus = assay: Antiviral activity against Vaccina virus infected in human E6SM cell assessed as inhibition of virus-induced cytopathicity; format: functional, organism-based; conditions: Orthopoxvirus vaccinia
Sindbis virus = assay: Antiviral activity against Sindbis virus infected in african green monkey Vero cells assessed as inhibition of virus-induced cytopathicity; format: functional, organism-based
Punta Toro virus = assay: Antiviral activity against Punta Toro virus infected in african green monkey Vero cells assessed as inhibition of virus-induced cytopathicity; format: functional, organism-based
[9] = tested on: Vesicular stomatitis virus; assay: Antiviral activity against VSV infected in human E6SM cell assessed as inhibition of virus-induced cytopathicity; format: functional, organism-based
[10] = tested on: Respiratory syncytial virus; assay: Antiviral activity against RSV infected in human HeLa cell assessed as inhibition of virus-induced cytopathicity; format: functional, organism-based
Human alphaherpesvirus 2 = assay: Antiviral activity against HSV2 G infected in human E6SM cell assessed as inhibition of virus-induced cytopathicity; format: functional, organism-based; conditions: Human alphaherpesvirus 2, strain G
[11] = Cytotoxicity against human PBMC after 5 days by MTT assay; format: cell-based; procedure, shortened: as §1
Human alphaherpesvirus 1 [12] = assay: Antiviral activity against HSV1 KOS infected in human E6SM cell assessed as inhibition of virus-induced cytopathicity; format: functional, organism-based; conditions: Human alphaherpesvirus 1, KOS
[13] = tested on: Vesicular stomatitis virus; assay: Antiviral activity against VSV infected in human HeLa cell assessed as inhibition of virus-induced cytopathicity; format: functional, organism-based
[14] = tested on: Human immunodeficiency virus 1; assay: Antiviral activity against HIV1 3B infected in human MT4 cells after 5 days by MTT assay; format: functional, organism-based; conditions: Human immunodeficiency virus 1, 3B, MT4, 120 h; procedure, shortened: as §2
Human respirovirus 3 = assay: Antiviral activity against Parainfluenza virus 3 infected in african green monkey Vero cells assessed as inhibition of virus-induced cytopathicity; format: functional, organism-based; conditions: Human respirovirus 3, Vero
[15] = Cytotoxicity against human E6SM cells by MTT assay; format: cell-based
[16] = tested on: Human immunodeficiency virus 2; assay: Antiviral activity against HIV2 ROD infected in human MT4 cells after 5 days by MTT assay; format: functional, organism-based; conditions: Human immunodeficiency virus 2, ISOLATE ROD, MT4, 120 h; procedure, shortened: as §2
[17] = Selectivity index, ratio of CC50 for human MT4 cells to EC50 for HIV1 3B; format: toxicity, cell-based; conditions: read-out: Ratio CC50/EC50; procedure, shortened: as §2

Structure (SMILES)	CC50 at 120 h [3] [µM]	EC50 [14] [µM]	EC50 [16] [µM]	selectivity ratio [17]	also measured
CC[n+]1ccc(-c2cc[n+](Cc3cc(C[n+]4ccc(-c5cc[n+](CC)cc5)cc4)cc(-[n+]4ccc(-c5cc[n+](-c6cc(C[n+]7ccc(-c8cc[n+](CC)cc8)cc7)cc(C[n+]7ccc(-c8cc[n+](CC)cc8)cc7)c6)cc5)cc4)c3)cc2)cc1.F[P-](F)(F)(F)(F)F.F[P-](F)(F)(F)(F)F.F[P-](F)(F)(F)(F)F.F[P-](F)(F)(F)(F)F.F[P-](F)(F)(F)(F)F.F[P-](F)(F)(F)(F)F.F[P-](F)(F)(F)(F)F.F[P-](F)(F)(F)(F)F.F[P-](F)(F)(F)(F)F.F[P-](F)(F)(F)(F)F	> 49	1.01	> 49	48.5	EC50 [1]: 0.79 mg/L; MCC [2]: > 50 µg/mL; EC50 [4]: > 49 µM; EC50 (Human alphaherpesvirus 1 [5]): 30 mg/L; Ratio CC50/EC50 [6]: 34; EC50 [7]: > 49 µM; MCC [8]: > 50 µg/mL; EC50 (Reovirus sp.): > 50 mg/L; EC50 (Vaccinia virus): > 50 mg/L; EC50 (Sindbis virus): > 50 mg/L; EC50 (Punta Toro virus): > 50 mg/L; EC50 [9]: > 50 mg/L; EC50 [10]: 50 mg/L; EC50 (Human alphaherpesvirus 2): 50 mg/L; CC50 at 120 h [11]: 26.8 mg/L; EC50 (Human alphaherpesvirus 1 [12]): 6 mg/L; EC50 [13]: > 50 mg/L; EC50 (Human respirovirus 3): > 50 mg/L; MCC [15]: > 50 µg/mL
BrCC[n+]1ccc(-c2ccncc2)cc1	79.2	> 79.2	> 79.2	< 1	–
O=c1[nH]c(=O)n([C@H]2C[C@H](O)[C@@H](CO)O2)cc1/C=C/Br [BRIVUDINE]	–	–	–	–	MCC [2]: > 400 µg/mL; EC50 (Human alphaherpesvirus 1 [5]): > 400 mg/L; MCC [8]: > 400 µg/mL; EC50 (Reovirus sp.): > 400 mg/L; EC50 (Vaccinia virus): 9.6 mg/L (≈ 28.8 µM); EC50 (Sindbis virus): > 400 mg/L; EC50 (Punta Toro virus): > 400 mg/L; EC50 [9]: > 400 mg/L; EC50 [10]: > 400 mg/L; EC50 (Human alphaherpesvirus 2): 80 mg/L (≈ 240 µM); EC50 (Human alphaherpesvirus 1 [12]): 0.384 mg/L (≈ 1.15 µM); EC50 [13]: > 400 mg/L; EC50 (Human respirovirus 3): > 400 mg/L; MCC [15]: > 400 µg/mL
CCC[n+]1ccc(-c2ccncc2)cc1	> 363	> 363	> 363	< 1	–
CC[n+]1ccc(-c2cc[n+](Cc3ccc(CBr)cc3)cc2)cc1	0.9	> 0.9	> 0.9	< 1	–
C=C[n+]1ccc(-c2ccncc2)cc1	15.9	> 15.9	> 15.9	< 1	–
C=C[n+]1ccc(-c2cc[n+](Cc3ccccc3)cc2)cc1	2.7	> 2.7	> 2.7	< 1	–
CC[n+]1ccc(-c2cc[n+](Cc3cc(C[n+]4ccc(-c5cc[n+](CC)cc5)cc4)cc(C[n+]4ccc(-c5cc[n+](Cc6cc(C[n+]7ccc(-c8cc[n+](Cc9cc(C[n+]%10ccc(-c%11cc[n+](CC)cc%11)cc%10)cc(C[n+]%10ccc(-c%11cc[n+](CC)cc%11)cc%10)c9)cc8)cc7)cc(-[n+]7ccc(-c8cc[n+](-c9cc(C[n+]%10ccc(-c%11cc[n+](Cc%12cc(C[n+]%13ccc(-c%14cc[n+](CC)cc%14)cc%13)cc(C[n+]%13ccc(-c%14cc[n+](CC)cc%14)cc%13)c%12)cc%11)cc%10)cc(C[n+]%10ccc(-c%11cc[n+](Cc%12cc(C[n+]%13ccc(-c%14cc[n+](CC)cc%14)cc%13)cc(C[n+]%13ccc(-c%14cc[n+](CC)cc%14)cc%13)c%12)cc%11)cc%10)c9)cc8)cc7)c6)cc5)cc4)c3)cc2)cc1.F[P-](F)(F)(F)(F)F.F[P-](F)(F)(F)(F)F.F[P-](F)(F)(F)(F)F.F[P-](F)(F)(F)(F)F.F[P-](F)(F)(F)(F)F.F[P-](F)(F)(F)(F)F.F[P-](F)(F)(F)(F)F.F[P-](F)(F)(F)(F)F.F[P-](F)(F)(F)(F)F.F[P-](F)(F)(F)(F)F.F[P-](F)(F)(F)(F)F.F[P-](F)(F)(F)(F)F.F[P-](F)(F)(F)(F)F.F[P-](F)(F)(F)(F)F.F[P-](F)(F)(F)(F)F.F[P-](F)(F)(F)(F)F.F[P-](F)(F)(F)(F)F.F[P-](F)(F)(F)(F)F.F[P-](F)(F)(F)(F)F.F[P-](F)(F)(F)(F)F.F[P-](F)(F)(F)(F)F.F[P-](F)(F)(F)(F)F.F[P-](F)(F)(F)(F)F.F[P-](F)(F)(F)(F)F.F[P-](F)(F)(F)(F)F.F[P-](F)(F)(F)(F)F	> 18.6	1.4	9.82	13.3	EC50 [1]: > 0.52 mg/L; MCC [2]: > 50 µg/mL; EC50 [4]: 1.23 µM; EC50 (Human alphaherpesvirus 1 [5]): 30 mg/L; Ratio CC50/EC50 [6]: <1; EC50 [7]: ≥ 0.49 µM; MCC [8]: > 50 µg/mL; EC50 (Reovirus sp.): > 50 mg/L; EC50 (Vaccinia virus): > 50 mg/L; EC50 (Sindbis virus): > 50 mg/L; EC50 (Punta Toro virus): > 50 mg/L; EC50 [9]: > 50 mg/L; EC50 [10]: 50 mg/L; EC50 (Human alphaherpesvirus 2): 50 mg/L; CC50 at 120 h [11]: 0.52 mg/L; EC50 (Human alphaherpesvirus 1 [12]): 6 mg/L; EC50 [13]: > 50 mg/L; EC50 (Human respirovirus 3): > 50 mg/L; MCC [15]: > 50 µg/mL
C=C[n+]1ccc(-c2cc[n+](C)cc2)cc1	26.1	> 26.1	> 26.1	< 1	–
C[n+]1ccc(-c2cc[n+](CBr)cc2)cc1	5.1	> 5.1	> 5.1	< 1	–
BrCC[n+]1ccc(-c2cc[n+](CCBr)cc2)cc1	20.6	5.88	> 20.6	3.5	EC50 [7]: > 20.6 µM
NCCC[n+]1ccc(-c2ccncc2)cc1	> 346	> 346	> 346	< 1	–
BrCc1cc(CBr)cc(-[n+]2ccc(-c3cc[n+](-c4cc(CBr)cc(CBr)c4)cc3)cc2)c1	> 148	> 148	> 148	< 1	–
NCCC[n+]1ccc(-c2cc[n+](CCCN)cc2)cc1	3.3	> 3.3	> 3.3	< 1	–
NC(=O)c1ncn([C@@H]2O[C@H](CO)[C@@H](O)[C@H]2O)n1 [RIBAVIRIN]	–	–	–	–	MCC [2]: > 400 µg/mL; EC50 (Human alphaherpesvirus 1 [5]): > 400 mg/L; MCC [8]: > 400 µg/mL; EC50 (Reovirus sp.): 80 mg/L (≈ 328 µM); EC50 (Vaccinia virus): 48 mg/L (≈ 197 µM); EC50 (Sindbis virus): > 400 mg/L; EC50 [9]: > 400 mg/L; EC50 (Human alphaherpesvirus 2): > 400 mg/L; EC50 (Human alphaherpesvirus 1 [12]): > 400 mg/L; EC50 [13]: 48 mg/L (≈ 197 µM); MCC [15]: > 400 µg/mL
CC[n+]1ccc(-c2ccncc2)cc1	281	> 282	> 282	< 1	–
OCc1cc(CO)cc(-[n+]2ccc(-c3cc[n+](-c4cc(CO)cc(CO)c4)cc3)cc2)c1	2.7	> 2.7	> 2.7	< 1	–
C=C[n+]1ccc(-c2cc[n+](Cc3cc(C[n+]4ccc(-c5cc[n+](C=C)cc5)cc4)cc(C[n+]4ccc(-c5cc[n+](C=C)cc5)cc4)c3)cc2)cc1	33.4	> 33.4	> 33.4	< 1	–
NCCC[n+]1ccc(-c2cc[n+](Cc3ccccc3)cc2)cc1	0.9	> 0.9	> 0.9	< 1	–
C[n+]1ccc(-c2cc[n+](C)cc2)cc1	25.2	> 25.2	> 25.2	< 1	–
OCC[n+]1ccc(-c2cc[n+](Cc3cc(C[n+]4ccc(-c5cc[n+](CCO)cc5)cc4)cc(C[n+]4ccc(-c5cc[n+](CCO)cc5)cc4)c3)cc2)cc1	> 104	33.3	> 104	3.11	EC50 [4]: > 104 µM; EC50 [7]: 37.7 µM
C=C[n+]1ccc(-c2cc[n+](CCc3ccc([N+](=O)[O-])cc3)cc2)cc1	0.4	> 0.4	> 0.4	< 1	–
CC[n+]1ccc(-c2cc[n+](Cc3cc(C[n+]4ccc(-c5cc[n+](CC)cc5)cc4)cc(C[n+]4ccc(-c5cc[n+](CC)cc5)cc4)c3)cc2)cc1	> 81.1	> 81.1	> 81.1	< 1	–
CC[n+]1ccc(-c2cc[n+](Cc3cc(CO)cc(C[n+]4ccc(-c5cc[n+](CC)cc5)cc4)c3)cc2)cc1	10.6	> 10.6	> 10.6	< 1	–
